A selection: hits, their analogues and other compounds. The true share with any hit is near 2.3%.
TRPC4 PAM – TRPC4 (mouse) allosteric potentiation; HEK293 TRPC4beta/mu-opioid, DAMGO EC20, Fluo-4 Ca2+ flux; hits give high values; actives 0.42% (n = 310,000); Q9QUQ5; AID 2227; B-score at 10 µM;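 active = B-score of calcium response area above 5 SD of library B-scores, with initial fluorescence ratio within 5 SD of library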;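 note: B-score of integrated fluorescence ratio over time as area under calcium response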
TRPC6 activator – mouse TRPC6 channel activation; Q61143; HEK293-TRPC6 membrane potential dye fluorescence; hits give high values; B-score at 10 µM; actives 0.13% (n = 310,000); AID 2550;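 active = B-score of the integrated fluorescence ratio above library mean plus 3 SD, and starting fluorescence ratio within library mean plus 5 SD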;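 note: higher score means more depolarization so channel activation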
Target sequence (Q61143 whole entry, looked up): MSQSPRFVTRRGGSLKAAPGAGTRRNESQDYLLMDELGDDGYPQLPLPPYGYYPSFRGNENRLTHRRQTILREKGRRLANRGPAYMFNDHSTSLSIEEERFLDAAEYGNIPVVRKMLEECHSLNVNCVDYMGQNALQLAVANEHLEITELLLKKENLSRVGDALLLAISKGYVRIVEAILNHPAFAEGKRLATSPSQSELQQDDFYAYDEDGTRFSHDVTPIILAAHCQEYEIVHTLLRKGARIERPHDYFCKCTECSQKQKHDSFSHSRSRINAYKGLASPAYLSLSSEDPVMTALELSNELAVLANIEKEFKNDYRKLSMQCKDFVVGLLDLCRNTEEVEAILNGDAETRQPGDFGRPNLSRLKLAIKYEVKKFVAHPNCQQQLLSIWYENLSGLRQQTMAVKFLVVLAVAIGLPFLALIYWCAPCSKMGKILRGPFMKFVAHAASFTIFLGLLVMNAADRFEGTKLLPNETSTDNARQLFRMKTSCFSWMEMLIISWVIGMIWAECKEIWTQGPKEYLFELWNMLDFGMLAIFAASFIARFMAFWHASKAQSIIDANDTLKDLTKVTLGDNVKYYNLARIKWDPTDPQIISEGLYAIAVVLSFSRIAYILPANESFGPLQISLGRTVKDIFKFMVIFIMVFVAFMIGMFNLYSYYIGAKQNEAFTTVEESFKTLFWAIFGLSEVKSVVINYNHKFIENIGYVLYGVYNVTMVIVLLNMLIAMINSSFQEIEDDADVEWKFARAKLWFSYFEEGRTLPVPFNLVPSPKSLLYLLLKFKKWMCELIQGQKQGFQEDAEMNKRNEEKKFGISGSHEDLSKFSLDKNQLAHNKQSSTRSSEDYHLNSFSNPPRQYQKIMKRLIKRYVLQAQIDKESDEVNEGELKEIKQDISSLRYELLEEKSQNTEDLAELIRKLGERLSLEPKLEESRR
TRPC4 act – activators of mouse TRPC4 channel; Q9QUQ5; HEK293 TRPC4beta/mu-opioid, Fluo4 calcium fluorescence; hits give high values; B-score at 10 µM; actives 0.49% (n = 310,000); AID 2237;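 active = B-score above 5 SD of library B-scores, and initial fluorescence ratio not above library mean plus 5 SD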;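 note: positive B-score marks a calcium rise read as TRPC4 activation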
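Incubation: 45 min room-temperature Fluo4 loading, 110 s read / System: HEK293 cells stably co-expressing mouse TRPC4beta and mu-opioid receptor / Signal: Fluo4 fluorescence, kinetic / Control set: buffer (low) and maximal DAMGO (high) / Measure: integrated baseline-normalised fluorescence ratio, converted to per-well B score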
TRPC4 inh – TRPC4 (mouse) channel inhibition | Q9QUQ5 | HEK293 TRPC4beta/mu-opioid, DAMGO-evoked Fluo4 calcium flux; hits give low values | B-score at 10 µM | actives 0.39% (n = 300,000) | AID 2247;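 active = B-score over 3 SD under the library average, no early fluorescence shift, positive overall ratio signal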
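System: stable TRPC4beta/mu-opioid receptor HEK293 cells; Dosing: single-point compound dosing; Measured by: Fluo4 Ca2+ flux fluorescence; Read-out basis: per-well B score of integrated baseline-normalized Fluo4 ratio.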
TRPC6 inhibitor – inhibitors of mouse TRPC6 channel | actives 1.1% (n = 310,000) | HEK293-TRPC6, membrane potential dye, ACh-evoked depolarization; hits give low values | B-score at 10 µM;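 active = B-score under library mean minus 3 SD, initial fluorescence not abnormally high, positive integrated signal ratio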;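 note: B-score derived from integrated fluorescence ratio over the kinetic read; more negative B-score means stronger inhibition of depolarization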
TRPC4 sel inh 2 – mouse TRPC4 off-target activity of TRPC6 inhibitors, second screen; HEK293 TRPC4/MOR, membrane potential dye fluorescence; channel activated by saturating DAMGO dose; inhibition, % at 10 µM; actives 42% (n = 920); shares compounds with TRPC6 inhibitor;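 active = compounds whose fluorescence signal differed from control wells by over 3 SD, either direction, in both duplicate plates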
TRPC4 spec – selectivity of TRPC6 inhibitors: effect on mouse TRPC4. activity change, negative = inhibition, % at 10 µM. HEK293 TRPC4/mu-opioid, membrane potential fluorescence. actives 61% (n = 920). AID 2777. shares compounds with TRPC6 inhibitor;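 active = rise or fall in signal beyond 3 SD of buffer-only wells in both replicate plates, either sign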;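 note: integrated kinetic ratio of fluorescence range over baseline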
HEK293 MPD ctr 2-1 – second counter-screen for TRPC6 inhibitors: parental HEK293 cells. shares compounds with TRPC6 inhibitor. parental HEK293 membrane potential dye fluorescence; maximal acetylcholine challenge after compound addition. signal change vs control, % at 10 µM. actives 31% (n = 920). AID 2779;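 active = membrane potential signal moving either way by over 3 SD of the maximum-effect control, in both duplicate plates, meaning non-specific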
HEK293 MPD ctr-1 – checks TRPC6 inhibitor effects in parental HEK293 cells. shares compounds with TRPC6 inhibitor. parental HEK293 membrane potential dye fluorescence. membrane potential signal change, % at 10 µM. actives 60% (n = 920). AID 2780;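 active = membrane potential signal shifting up or down by more than 3 SD of buffer-only wells, on both duplicate plates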
HEK293 MPD ctr-2 – checks TRPC6 modulator effects in parental HEK293 cells | shares compounds with TRPC6 inhibitor | membrane potential dye fluorescence | membrane potential signal change, % at 10 µM | actives 51% (n = 2,400) | AID 488924;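 active = membrane potential signal moves up or down beyond 5 SD from buffer-only wells, on both duplicate plates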
HEK293 MPD ctr 2-2 – second counter-screen for TRPC6 modulators: effect in parental HEK293 cells; shares compounds with TRPC6 inhibitor; membrane potential dye fluorescence; after compound, maximal acetylcholine stimulation; inhibition, % at 10 µM; actives 14% (n = 2,400);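 active = membrane potential signal drops by more than 5 SD from the mean control signal, in both duplicate plates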;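 note: plate controls were acetylcholine ECmax control wells for no effect and buffer only wells for full effect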
TRPC4/MOR mod – mouse TRPC4 off-target activity of TRPC6 modulators; shares compounds with TRPC6 inhibitor; AID 488927; HEK293 TRPC4/mu-opioid, membrane potential fluorescence; percent change from control (negative = decrease, positive = increase), % at 10 µM; actives 69% (n = 2,400);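 active = membrane potential signal moved up or down beyond 5 SD of buffer control wells, in both duplicate plates, actives on both sides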;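 note: plate controls were assay buffer wells for no effect and DAMGO maximal-effect wells for full effect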
TRPC4 ctr inh 2 – second check of whether TRPC6 modulators also affect mouse TRPC4. shares compounds with TRPC6 inhibitor. inhibition, % at 10 µM. actives 55% (n = 2,400). HEK293 TRPC4/mu-opioid, membrane potential dye fluorescence; stimulated with maximal-effect DAMGO;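 active = drop in membrane potential signal beyond 5 SD of the control wells in both duplicate plates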;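 note: TRPC4 counter screen for TRPC6 hits run under conditions tuned for TRPC6 not TRPC4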
TRPC6 block conf – confirmation of mouse TRPC6 inhibitors | shares compounds with TRPC6 inhibitor | HEK293-TRPC6, membrane potential dye, ACh-evoked depolarization | inhibition, % at 10 µM | actives 43% (n = 3,300);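 active = fluorescence ratio falls more than 5 SD below the full-stimulation control mean, in both duplicate runs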;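 note: integrated fluorescence ratio of peak minus minimum over baseline after agonist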
TRPC6 act confirm – mouse TRPC6 activator confirmation. shares compounds with TRPC6 inhibitor. HEK293-TRPC6 membrane potential dye fluorescence, FDSS. activation, % at 10 µM. actives 11% (n = 2,800). AID 488961;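 active = ratio signal rise beyond 5 SD above unstimulated control wells' mean, seen in both duplicate runs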;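 note: plate controls were buffer EC0 wells for no effect and acetylcholine ECmax response for full effect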
* = called active by the depositor; i = inactive; . = no result given.

SMILES	TRPC4 PAM	TRPC6 activator	TRPC4 act	TRPC4 inh	TRPC6 inhibitor	HEK293 MPD ctr-2	HEK293 MPD ctr 2-2	TRPC4/MOR mod	TRPC4 ctr inh 2	TRPC6 block conf	TRPC6 act confirm	others
S=C(NCCN1CCOCC1)N/N=C/c1c2ccccc2cc2ccccc12	i	i	i	i	-5.15*	260.0%*	i	-22.5%*	i	i	i
COc1ccc(S(=O)(=O)N2CCC(C(=O)N(CC(C)C)C3CCS(=O)(=O)C3)CC2)cc1OC (configuration not stated)	i	i	i	i	i	.	.	.	.	.	.
N=C(SC1CC(=O)N(c2ccc(F)cc2)C1=O)N1N=C(c2ccccc2)CC1c1ccccc1 (configuration not stated)	i	i	i	i	-7.65*	.	.	.	.	i	i	TRPC4 sel inh 2=i;TRPC4 spec=i;HEK293 MPD ctr 2-1=i;HEK293 MPD ctr-1=i
Cc1ccc(-c2nnc(-c3cc(C)on3)o2)cc1	i	i	i	i	i	.	.	.	.	.	.
CN1CCCC1CCNc1ccc2sc3ccccc3c(=O)c2c1 (configuration not stated)	i	30.4*	75*	i	-6.27*	794.0%*	i	148.5%*	67.0%*	i	317.5%*
Cc1cccc(NC(=S)NC2CC3CCCC(C2)N3Cc2cccs2)c1 (configuration not stated)	i	i	i	i	-6.95*	.	.	.	.	i	i	TRPC4 sel inh 2=i;TRPC4 spec=i;HEK293 MPD ctr 2-1=i;HEK293 MPD ctr-1=-0.4%*
O=C(CCc1ccccc1)NC1CCCc2ccccc21 (configuration not stated)	i	i	i	i	-7.45*	.	.	.	.	i	i	TRPC4 sel inh 2=i;TRPC4 spec=6.5%*;HEK293 MPD ctr 2-1=i;HEK293 MPD ctr-1=5.4%*
COc1ccc2[nH]c(C(=O)NCc3ccccc3)c(C)c2c1	i	i	i	i	i	.	.	.	.	.	.
O=C(CS(=O)CC(=O)NC12CC3CC(CC(C3)C1)C2)Nc1ccc(F)cc1 (configuration not stated)	i	i	i	i	i	.	.	.	.	.	.
Cc1nc(NC(=O)c2c(-c3ccccc3Cl)noc2C)sc1C	i	i	i	i	i	.	.	.	.	.	.
Cc1nnc(SCCn2c(N3CCCCCC3)nc3c2c(=O)[nH]c(=O)n3C)s1	i	i	i	i	i	.	.	.	.	.	.
Cc1ccc(CNC(=O)C2CCCN(S(=O)(=O)c3ccc(F)cc3)C2)cc1 (configuration not stated)	i	i	i	i	i	.	.	.	.	.	.
CC(C)N1CCC2(CC1)N=C(c1ccc3c(c1)OCO3)CC(c1cc(Cl)ccc1O)N2 (configuration not stated)	i	i	i	i	-7.14*	.	.	.	.	i	i	TRPC4 sel inh 2=34.0%*;TRPC4 spec=i;HEK293 MPD ctr 2-1=i;HEK293 MPD ctr-1=i
CC(=O)c1ccc(N2CCN(C(=O)c3cccs3)C(C)C2)c(F)c1 (configuration not stated)	i	i	i	i	i	.	.	.	.	.	.
O=C(N/N=C/c1ccccn1)c1ccc(Cl)c(Cl)c1	i	i	i	i	i	.	.	.	.	.	.
CCCNC(=S)N1CCN(C(c2ccccc2)c2ccccc2)CC1	i	i	i	i	i	.	.	.	.	.	.
Cc1nnsc1C(=O)N/N=C/c1ccc2ccccc2c1O	i	i	i	i	-7.62*	.	.	.	.	i	.	TRPC4 sel inh 2=i;TRPC4 spec=27.0%*;HEK293 MPD ctr 2-1=-47.0%*;HEK293 MPD ctr-1=19.0%*
CCCn1c2ccccc2c2cnn(CC(=O)N3CCN(C4CCCCC4)CC3)c(=O)c21	i	14.7*	i	i	i	317.5%*	i	56.0%*	i	i	106.5%*
COc1ccc2nc(C)cc(Nc3ccc(C(=O)O)cc3)c2c1	i	i	i	i	i	.	.	.	.	.	.
N#Cc1c(NCCN)nc(-c2ccco2)c2c1CCCC2	i	i	i	i	-8.56*	-258.5%*	89.0%*	-46.0%*	75.0%*	76.5%*	i
Cc1cc(OCCN2CCC(Cc3ccccc3)CC2)ccc1[N+](=O)[O-]	i	i	i	i	-8.22*	.	.	.	.	i	i	TRPC4 sel inh 2=54.0%*;TRPC4 spec=i;HEK293 MPD ctr 2-1=i;HEK293 MPD ctr-1=i
Cc1ccc(C(=O)Nc2ccc(S(=O)(=O)N3CCOCC3)cc2)cc1Br	i	i	i	i	i	.	.	.	.	.	.
Cc1ccc(C(=O)N/C(=C\c2ccc(Cl)cc2)C(=O)NCCN2CCOCC2)cc1	i	i	i	i	i	.	.	.	.	.	.
COC(=O)c1cc(C(=O)c2cc(F)ccc2O)cn2c(=O)c3c(C)c(C)sc3nc12	i	i	i	i	-5.43*	i	i	i	43.5%*	i	i
Cc1cc(NCCCn2ccnc2)n2nc(-c3ccc(F)cc3)cc2n1	i	i	i	i	-10*	-299.5%*	92.5%*	-53.5%*	62.0%*	72.0%*	i
COc1ccc2cc(C(=O)N/N=C/c3sc4ccccc4c3O)ccc2c1	i	72.4*	i	i	i	138.5%*	108.5%*	261.0%*	i	.	38.5%*
COc1cccc(CC(NC(C)=O)C(=O)NC2CCN(S(=O)(=O)c3ccc(C)cc3)CC2)c1OC (configuration not stated)	i	i	i	i	i	.	.	.	.	.	.
CCCNC(=O)Cn1c(=O)/c(=C\c2ccc(-c3cccc([N+](=O)[O-])c3)o2)s/c1=C\C(=O)C(C)(C)C	i	i	i	i	i	.	.	.	.	.	.

High-throughput results from PubChem BioAssay.
